The values that follow come from ChEMBL document CHEMBL1149149, “Design, synthesis, and biological activity of 1,3-disubstituted ureas as potent inhibitors of the soluble epoxide hydrolase of increased water solubility” (J Med Chem, 2004).

Molecules are shown by their SMILES. ≈ marks a conversion by molar mass, not a printed value.

The target in data set [1] is T1, Bifunctional epoxide hydrolase 2 (Mus musculus, UniProt P34914).
T1 sequence (P34914 whole entry): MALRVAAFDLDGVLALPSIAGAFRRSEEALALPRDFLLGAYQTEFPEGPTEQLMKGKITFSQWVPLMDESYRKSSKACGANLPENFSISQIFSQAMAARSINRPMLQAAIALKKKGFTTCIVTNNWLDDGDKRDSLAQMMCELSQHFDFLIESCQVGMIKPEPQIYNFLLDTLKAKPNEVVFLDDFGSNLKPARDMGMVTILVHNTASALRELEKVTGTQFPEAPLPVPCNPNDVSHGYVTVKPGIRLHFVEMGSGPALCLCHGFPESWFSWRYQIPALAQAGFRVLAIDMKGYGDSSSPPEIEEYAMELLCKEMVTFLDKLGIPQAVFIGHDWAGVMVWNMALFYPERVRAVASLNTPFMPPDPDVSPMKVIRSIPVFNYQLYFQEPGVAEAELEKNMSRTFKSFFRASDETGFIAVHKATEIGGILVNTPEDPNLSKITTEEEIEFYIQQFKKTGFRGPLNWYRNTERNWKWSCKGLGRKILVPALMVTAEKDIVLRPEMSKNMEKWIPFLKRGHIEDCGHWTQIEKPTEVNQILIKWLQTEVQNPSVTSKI
The data set can be described thus: Tested for 50 % inhibitory concentration against mouse soluble epoxide hydrolase (sEH). The method, boiled down:
(§1)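 Recombinant sEH was expressed in baculovirus and affinity-purified to at least 97% purity. Enzyme was preincubated with inhibitor for 5 min at 30 °C in 0.1 M sodium phosphate, pH 7.4, with 0.1 mg/mL BSA. Racemic 4-nitrophenyl-trans-2,3-epoxy-3-phenylpropyl carbonate was the substrate (40 µM). 4-Nitrophenolate was read at 405 nm for 1 min. Run in triplicate; IC50 from regression of at least five points.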

Data set [2] concerns the target T2, Bifunctional epoxide hydrolase 2 (Homo sapiens, UniProt P34913).
T2 sequence (P34913 whole entry): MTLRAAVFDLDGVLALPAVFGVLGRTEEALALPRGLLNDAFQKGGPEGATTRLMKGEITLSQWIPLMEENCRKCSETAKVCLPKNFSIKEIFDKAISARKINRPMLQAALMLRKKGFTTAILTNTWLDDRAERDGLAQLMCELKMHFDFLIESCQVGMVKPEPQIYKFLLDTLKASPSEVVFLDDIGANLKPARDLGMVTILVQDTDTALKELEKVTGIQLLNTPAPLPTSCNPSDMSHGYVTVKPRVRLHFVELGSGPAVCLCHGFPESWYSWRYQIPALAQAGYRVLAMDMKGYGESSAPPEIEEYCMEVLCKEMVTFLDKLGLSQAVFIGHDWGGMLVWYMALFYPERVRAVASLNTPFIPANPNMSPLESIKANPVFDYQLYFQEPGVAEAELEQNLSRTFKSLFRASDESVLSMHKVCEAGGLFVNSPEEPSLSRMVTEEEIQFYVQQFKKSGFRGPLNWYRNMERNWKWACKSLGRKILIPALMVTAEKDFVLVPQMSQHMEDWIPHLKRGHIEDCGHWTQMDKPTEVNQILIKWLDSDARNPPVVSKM
The data set can be described thus: Tested for 50 % inhibitory concentration against human soluble epoxide hydrolase (sEH). The method, boiled down: as §1

Data set [3] can be described thus: Solubility in sodium phosphate buffer (0.1 M, pH 7.4) at 25 degrees C was determined.
Data set [4] is described as follows: Partition coefficient (logP). It counts as physicochemical. The note with it: octanol/water. The method, boiled down:
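Compound dissolved in buffer-saturated octanol, then mixed with octanol-saturated 0.1 M sodium phosphate buffer, pH 7.4. Shaken 24 h at 23 ± 1.5 °C and centrifuged 5 min at 200g. Each phase was quantified by LC-MS/MS, and log P was taken as log [octanol]/[water]. Triplicate analyses.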

Data set [5] deals with T3, Bifunctional epoxide hydrolase 2 (Mus musculus) (UniProt P34914).
T3 sequence (whole entry): T1 sequence (P34914 whole entry)
The data set is described as follows: Tested for 90 % inhibitory concentration against mouse soluble epoxide hydrolase (sEH). The gist of the method: (§2)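 Recombinant sEH (human for line 1, mouse for line 2) expressed in baculovirus and affinity-purified to ≥97%. Enzyme was preincubated with inhibitor for 5 min at 30 °C in 0.1 M sodium phosphate, pH 7.4, with 0.1 mg/mL BSA. Racemic 4-nitrophenyl-trans-2,3-epoxy-3-phenylpropyl carbonate (40 µM) was then added, and 4-nitrophenolate was read at 405 nm for 1 min at 30 °C. Assays were run in triplicate.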

The target of data set [6] is T4, Bifunctional epoxide hydrolase 2 (Homo sapiens) (UniProt P34913).
T4 sequence (whole entry): T2 sequence (P34913 whole entry)
The data set can be described thus: Tested for 90 % inhibitory concentration against human soluble epoxide hydrolase (sEH). The gist of the method:
as §2

Turning to `CC(C)=CCCC(C)CCOC(=O)CCCNC(=O)NC12CC3CC(CC(C3)C1)C2` (configuration not stated), the results for the IC50 in data set [1] and in data set [2] were 50 nM and 110 nM, respectively.

In data set [3] (sodium phosphate buffer), `CCCCCCCCCCNC(=O)NC12CC3CC(CC(C3)C1)C2` showed a solubility of 0.62 µg/mL (≈ 1.85 µM). In addition, in data set [4], the logP was found to be 5.25.

Consider `CCOC(=O)CCOC(=O)CCCNC(=O)NC12CC3CC(CC(C3)C1)C2`, for which the IC90 in data set [5] is 630 nM; in data set [6] it was 9000 nM.

In data set [3] (buffer), `CCCCCCCCCCNC(=O)NC1CCCCC1` had a solubility of 0.44 µg/mL (≈ 1.56 µM). The compound further returned a log partition coefficient (logP) in data set [4] of 5.44.

For the compound `COCCCNC(=O)NC1CCCCC1`, the IC50 in data set [1] was 330 nM; in data set [2] it was 6200 nM.

`CCOC(=O)CCCOC(=O)CCCNC(=O)NC12CC3CC(CC(C3)C1)C2`: the 90% effect concentration (IC90) in data set [5] is 160 nM; in data set [6], 5000 nM.

Take `O=C(NCCCCCO)NC1CCCCC1`: the concentration for half-maximal inhibition (IC50) in data set [1] was determined as 90000 nM; in data set [2] it was 253000 nM.

In data set [3], `CCCCCOC(=O)CCCNC(=O)NC1CCCCC1` yielded a solubility of 1.51 µg/mL (≈ 5.06 µM). The compound further displayed a logP in data set [4] of 0.82.

With `CCOC(=O)CCCCCCCCCCOC(=O)CCCNC(=O)NC12CC3CC(CC(C3)C1)C2`, the IC90 in data set [5] is 350 nM; in data set [6], 1200 nM.

On to `CCOC(=O)/C=C/c1ccc(OC(=O)CCCNC(=O)NC23CC4CC(CC(C4)C2)C3)cc1`, for which the half-maximal inhibitory concentration (IC50) in data set [1] turned out to be 50 nM; in data set [2] it was 200 nM.

Turning to `CCCCCNC(=O)NCCNC(=O)Nc1cccc(Cl)c1`, the half-maximal inhibitory concentration (IC50) in data set [2] is more than 100000 nM.

`CCOC(=O)CCCCOC(=O)CCCNC(=O)NC12CC3CC(CC(C3)C1)C2`: the concentration for an effect of 90% (IC90) in data set [5] was 100 nM; in data set [6], 1500 nM.

With `CCOC(=O)CCCCCCCOC(=O)CCCNC(=O)NC12CC3CC(CC(C3)C1)C2`, the 90% effect concentration (IC90) in data set [5] was 160 nM; in data set [6], 720 nM.

In data set [3] (sodium phosphate buffer), `COC(=O)CCCNC(=O)NC12CC3CC(CC(C3)C1)C2` had a solubility of 1.6 µg/mL (≈ 5.43 µM). Moreover, in data set [4], the logP worked out at 0.18. In addition, the figures for the IC50 in data set [1] and in data set [2] were 100 nM and 1600 nM, respectively.

For `CCCCCCC(O)CCCNC(=O)Nc1cccc(Cl)c1` (configuration not stated), the values for the IC50 in data set [1] and in data set [2] were 140 nM and 3100 nM, respectively.

`CCCCCOC(=O)CCCNC(=O)NC12CC3CC(CC(C3)C1)C2`: the solubility in data set [3] (sodium phosphate buffer) is 1.69 µg/mL (≈ 4.82 µM).

With `O=C(NCCCO)NC1CCCCC1`, the half-inhibitory concentration (IC50) in data set [1] and in data set [2] was more than 500000 nM throughout.

Turning to `O=C(O)CNC(=O)NC1CCCCC1`, the IC50 in data set [1] and in data set [2] was more than 500000 nM each time.

In turn, `CCCCCCC(=O)NCCNC(=O)Nc1cccc(Cl)c1` registered an IC50 in data set [2] of more than 100000 nM.

Consider `CCOC(=O)CCCCCCCCCCCOC(=O)CCCNC(=O)NC12CC3CC(CC(C3)C1)C2`, for which the IC90 in data set [5] stood at 630 nM; in data set [6] it was 1800 nM.

`O=C(O)CCCNC(=O)NC12CC3CC(CC(C3)C1)C2` came in with a solubility in data set [3] (sodium phosphate buffer) of 7.06 µg/mL (≈ 25.2 µM). In data set [4], this compound yielded a lipophilicity (logP) of 0.14. The concentration for half-maximal inhibition (IC50) worked out at 22000 nM in data set [1] and 37000 nM in data set [2].

`CCOC(=O)c1ccc(COC(=O)CCCNC(=O)NC23CC4CC(CC(C4)C2)C3)cc1`: the IC50 in data set [1] was determined as 50 nM; in data set [2], 100 nM.

Consider `CCOC(=O)Cc1ccc(OC(=O)CCCNC(=O)NC23CC4CC(CC(C4)C2)C3)cc1`, for which the results for the IC50 in data set [1] and in data set [2] were 50 nM and 140 nM, respectively.

Take `CCOC(=O)CCCCCCCCCOC(=O)CCCNC(=O)NC12CC3CC(CC(C3)C1)C2`: the IC90 in data set [5] is 260 nM; in data set [6], 680 nM.

In the case of `CCOC(=O)COC(=O)CCCNC(=O)NC12CC3CC(CC(C3)C1)C2`, the IC90 in data set [5] was determined as 110 nM; in data set [6], 9000 nM.

`CCCCCOC(=O)NCCNC(=O)Nc1cccc(Cl)c1` yielded an IC50 in data set [2] of more than 100000 nM.
